In ChEMBL document CHEMBL1140759, “Synthesis, anti-Toxoplasma gondii and antimicrobial activities of benzaldehyde 4-phenyl-3-thiosemicarbazones and 2-[(phenylmethylene)hydrazono]-4-oxo-3-phenyl-5-thiazolidineacetic acids” (Bioorg Med Chem, 2008):
pIC50: −log10 of the molar value. ≈ marks a conversion by molar mass, not a printed value.

How the values were obtained:
Toxoplasma gondii [1] = test: Antiparasitic activity against Toxoplasma gondii infected african green monkey Vero cells at 20 mM assessed as infected cells; assay type: functional
Method in brief: (§1)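 Vero cells were infected with RH-strain tachyzoites (5:1 parasite:cell) for 1 h, washed with PBS, and grown 24 h at 37 °C in medium 199 with 5% FCS. Compound was then added for 24 h. Cells were fixed with Bouin's, stained with Giemsa, and at least 400 cells were counted by light microscopy for the percentage infected. Hydroxyurea and sulfadiazine served as references.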

Toxoplasma gondii [2] = test: Antiparasitic activity against Toxoplasma gondii infected african green monkey Vero cells at 5 mM assessed as infected cells; assay type: functional; method in brief: as §1
Escherichia coli [3] = test: Antimicrobial activity against Escherichia coli at 300 ug/disc; assay type: functional; settings: read-out: IZ
Method in brief: (§2)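 Disc diffusion on agar plates inoculated with a standardized microbial suspension, with paper discs carrying known compound amounts. DMSO-only discs served as negative controls, and chloramphenicol, rifampicin (bacteria) or nistatin (fungi) as references. The read-out is the mean inhibition zone diameter in mm. Each run was done three times and repeated if results differed.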

Toxoplasma gondii [4] = test: Antiparasitic activity against Toxoplasma gondii infected african green monkey Vero cells at 0.1 mM assessed as infected cells; assay type: functional; method in brief: as §1
Mycolicibacterium phlei [5] = test: Antimicrobial activity against Mycobacterium phlei at 300 ug/disc; assay type: functional; settings: read-out: IZ; method in brief: as §2
Saccharomyces cerevisiae [6] = test: Antimicrobial activity against Saccharomyces cerevisiae at 300 ug/disc; assay type: functional; settings: read-out: IZ; method in brief: as §2
[7] = system: Mycobacterium tuberculosis; test: Antimicrobial activity against Mycobacterium tuberculosis at 300 ug/disc; assay type: functional; settings: read-out: IZ
Method in brief: (§3)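 Agar disc diffusion: paper discs loaded with compound placed on agar plates seeded with a standardised microbial suspension. DMSO-only discs served as negative control. Chloramphenicol and rifampicin (bacteria) or nistatin (fungi) gave reference zones. Read-out was mean zone of inhibition diameter (mm). Each experiment was run three times and repeated if results differed.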

Candida [8] = test: Antimicrobial activity against Candida sp. IMUR720 at 300 ug/disc; assay type: functional; settings: read-out: IZ; method in brief: as §2
Candida albicans = test: Antimicrobial activity against Candida albicans at 300 ug/disc; assay type: functional; settings: read-out: IZ; method in brief: as §2
[9] = system: Mycobacterium tuberculosis; test: Antimicrobial activity against Mycobacterium tuberculosis; assay type: functional
Enterococcus faecalis [10] = test: Antimicrobial activity against Streptococcus faecalis; assay type: functional
Method in brief: (§4)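 Tube dilution MIC, run on compounds with a disc-diffusion zone of at least 18 mm. The DMSO stock (1 mg/mL) was serially diluted to 10–220 µg/mL final in medium, and strains were inoculated at 10^8/mL. Media were tryptic soy or nutrient agar for bacteria and Sabouraud liquid for fungi, incubated 24–48 h at 37 °C (bacteria) or 30 °C (fungi). MIC is the lowest concentration giving clear tubes.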

Candida [11] = test: Antimicrobial activity against Candida sp. IMUR4249 at 300 ug/disc; assay type: functional; settings: read-out: IZ; method in brief: as §2
Toxoplasma gondii [12] = test: Antiparasitic activity against Toxoplasma gondii infected african green monkey Vero cells at 2 mM assessed as infected cells; assay type: functional; method in brief: as §1
Staphylococcus aureus [13] = test: Antimicrobial activity against Staphylococcus aureus; assay type: functional; method in brief: as §4
Micrococcus luteus [14] = test: Antimicrobial activity against Micrococcus luteus at 300 ug/disc; assay type: functional; settings: read-out: IZ; method in brief: as §2
Toxoplasma gondii [15] = test: Inhibition of intracellular parasite Toxoplasma gondii; assay type: functional, organism-based
Method in brief: (§5)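 Infected Vero cultures were exposed to compound at 0.01–30 mM for 24 h, in triplicate per assay. IC50 for infected cells and intracellular parasites was derived by non-linear regression, using trypan blue exclusion.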

Toxoplasma gondii [16] = test: Antiparasitic activity against Toxoplasma gondii infected african green monkey Vero cells at 8 mM assessed as infected cells; assay type: functional; method in brief: as §1
Candida [17] = test: Antimicrobial activity against Candida sp. IMUR1224 at 300 ug/disc; assay type: functional; settings: read-out: IZ; method in brief: as §2
Bacillus subtilis [18] = test: Antimicrobial activity against Bacillus subtilis at 300 ug/disc; assay type: functional; settings: read-out: IZ; method in brief: as §2
[19] = system: Mycolicibacterium smegmatis; test: Antimicrobial activity against Mycobacterium smegmatis at 300 ug/disc; assay type: functional; settings: read-out: IZ; method in brief: as §2
Staphylococcus aureus [20] = test: Antimicrobial activity against Staphylococcus aureus at 300 ug/disc; assay type: functional; settings: read-out: IZ; method in brief: as §2
[21] = system: Mycolicibacterium smegmatis; test: Antimicrobial activity against Mycobacterium smegmatis; assay type: functional; method in brief: as §4
Toxoplasma gondii [22] = test: Inhibition of Toxoplasma gondii infected in african green monkey Vero cells; assay type: functional, organism-based; method in brief: as §5
Vero = test: Inhibition of uninfected african green monkey Vero cells; assay type: cell-based; settings: Chlorocebus sabaeus
Klebsiella pneumoniae [23] = test: Antimicrobial activity against Klebsiella pneumoniae at 300 ug/disc; assay type: functional; settings: read-out: IZ; method in brief: as §2
Enterococcus faecalis [24] = test: Antimicrobial activity against Streptococcus faecalis at 300 ug/disc; assay type: functional; settings: read-out: IZ; method in brief: as §2
Candida [25] = test: Antimicrobial activity against Candida sp. IMUR4249; assay type: functional; method in brief: as §4
Candida [26] = test: Antimicrobial activity against Candida sp. IMUR4249 at 100 ug/disc; assay type: functional, organism-based; method in brief: as §3
Candida [27] = test: Antimicrobial activity against Candida sp. IMUR1224 at 100 ug/disc; assay type: functional, organism-based; method in brief: as §3
Candida [28] = test: Antimicrobial activity against Candida sp. IMUR720 at 100 ug/disc; assay type: functional, organism-based; method in brief: as §3
Saccharomyces cerevisiae [29] = test: Antimicrobial activity against Saccharomyces cerevisiae at 100 ug/disc; assay type: functional, organism-based; method in brief: as §3
Micrococcus luteus [30] = test: Antimicrobial activity against Micrococcus luteus at 100 ug/disc; assay type: functional; settings: read-out: IZ; method in brief: as §2
Staphylococcus aureus [31] = test: Antimicrobial activity against Staphylococcus aureus at 100 ug/disc; assay type: functional; settings: read-out: IZ; method in brief: as §3
Klebsiella pneumoniae [32] = test: Antimicrobial activity against Klebsiella pneumoniae at 100 ug/disc; assay type: functional; settings: read-out: IZ; method in brief: as §2
Bacillus subtilis [33] = test: Antimicrobial activity against Bacillus subtilis at 100 ug/disc; assay type: functional; settings: read-out: IZ; method in brief: as §2
Escherichia coli [34] = test: Antimicrobial activity against Escherichia coli at 100 ug/disc; assay type: functional; settings: read-out: IZ; method in brief: as §2
[35] = system: Mycobacterium tuberculosis; test: Antimicrobial activity against Mycobacterium tuberculosis at 100 ug/disc; assay type: functional; settings: read-out: IZ; method in brief: as §3
Mycolicibacterium phlei [36] = test: Antimicrobial activity against Mycobacterium phlei at 100 ug/disc; assay type: functional; settings: read-out: IZ; method in brief: as §2
Enterococcus faecalis [37] = test: Antimicrobial activity against Streptococcus faecalis at 100 ug/disc; assay type: functional; settings: read-out: IZ; method in brief: as §2
[38] = system: Mycolicibacterium smegmatis; test: Antimicrobial activity against Mycobacterium smegmatis at 100 ug/disc; assay type: functional; settings: read-out: IZ; method in brief: as §2

Compound	Activity (Toxoplasma gondii [1]) [%]	Activity (Toxoplasma gondii [2]) [%]	zone of inhibition at 300 µg/disc (Escherichia coli [3]) [mm]	Activity (Toxoplasma gondii [4]) [%]	zone of inhibition at 300 µg/disc (Mycolicibacterium phlei [5]) [mm]	zone of inhibition at 300 µg/disc (Saccharomyces cerevisiae [6]) [mm]	zone of inhibition at 300 µg/disc [7] [mm]	zone of inhibition at 300 µg/disc (Candida [8]) [mm]	zone of inhibition at 300 µg/disc (Candida albicans) [mm]	MBC [9] [µg/mL]	MIC [9] [µg/mL]	MBC (Enterococcus faecalis [10]) [µg/mL]	MIC (Enterococcus faecalis [10]) [µg/mL]	zone of inhibition at 300 µg/disc (Candida [11]) [mm]	Activity (Toxoplasma gondii [12]) [%]	MBC (Staphylococcus aureus [13]) [µg/mL]	MIC (Staphylococcus aureus [13]) [µg/mL]	zone of inhibition at 300 µg/disc (Micrococcus luteus [14]) [mm]	pIC50 (Toxoplasma gondii [15])	Activity (Toxoplasma gondii [16]) [%]	other results
CC(C)(C)c1cc(/C=N/N=C2\SC(CC(=O)O)C(=O)N2c2ccccc2)cc(C(C)(C)C)c1O (stereo not drawn)	0	0	< 7	53.55	16	< 7	23	< 7	9	100 (≈ 208 µM)	110 (≈ 228 µM)	190 (≈ 395 µM)	200 (≈ 415 µM)	< 7	0	45 (≈ 93.4 µM)	50 (≈ 104 µM)	22	3.00	0	zone of inhibition at 300 µg/disc (Candida [17]): < 7 mm; zone of inhibition at 300 µg/disc (Bacillus subtilis [18]): 19 mm; zone of inhibition at 300 µg/disc [19]: 26 mm; zone of inhibition at 300 µg/disc (Staphylococcus aureus [20]): 26 mm; MBC [21]: 140 µg/mL (≈ 291 µM); MIC [21]: 150 µg/mL (≈ 311 µM); pIC50 (Toxoplasma gondii [22]): 3.00; pIC50 (Vero): 3.00; zone of inhibition at 300 µg/disc (Klebsiella pneumoniae [23]): < 7 mm; zone of inhibition at 300 µg/disc (Enterococcus faecalis [24]): 18 mm
O=C(O)CC1S/C(=N\N=C\c2ccc(Cl)c(Cl)c2)N(c2ccccc2)C1=O (stereo not drawn)	0	0	< 7	101	12	< 7	18	< 7	7	90 (≈ 213 µM)	100 (≈ 237 µM)			21	0			19	3.00	0	zone of inhibition at 300 µg/disc (Candida [17]): < 7 mm; zone of inhibition at 300 µg/disc (Bacillus subtilis [18]): 16 mm; zone of inhibition at 300 µg/disc [19]: 13 mm; zone of inhibition at 300 µg/disc (Staphylococcus aureus [20]): 11 mm; MFC (Candida [25]): 100 µg/mL (≈ 237 µM); MIC (Candida [25]): 120 µg/mL (≈ 284 µM); pIC50 (Toxoplasma gondii [22]): 2.82; pIC50 (Vero): 2.40; zone of inhibition at 300 µg/disc (Klebsiella pneumoniae [23]): < 7 mm; zone of inhibition at 300 µg/disc (Enterococcus faecalis [24]): 11 mm
NYSTATIN																					inhibition zone (IZ) (Candida [26]): 32 mm; inhibition zone (IZ) (Candida [27]): 30 mm; MFC (Candida [25]): 70 µg/mL; MIC (Candida [25]): 80 µg/mL; inhibition zone (IZ) (Candida [28]): 20 mm; inhibition zone (IZ) (Saccharomyces cerevisiae [29]): 20 mm
O=C(N[C@H](CO)[C@H](O)c1ccc([N+](=O)[O-])cc1)C(Cl)Cl [CHLORAMPHENICOL]												60 (≈ 186 µM)	70 (≈ 217 µM)			20 (≈ 61.9 µM)	25 (≈ 77.4 µM)				zone of inhibition at 100 µg/disc (Micrococcus luteus [30]): 50 mm; zone of inhibition at 100 µg/disc (Staphylococcus aureus [31]): 25 mm; zone of inhibition at 100 µg/disc (Klebsiella pneumoniae [32]): 25 mm; zone of inhibition at 100 µg/disc (Bacillus subtilis [33]): 27 mm; zone of inhibition at 100 µg/disc (Escherichia coli [34]): 27 mm
CO[C@H]1/C=C/O[C@@]2(C)Oc3c(C)c(O)c4c(O)c(c(/C=N/N5CCN(C)CC5)c(O)c4c3C2=O)NC(=O)/C(C)=C\C=C\[C@H](C)[C@H](O)[C@@H](C)[C@@H](O)[C@@H](C)[C@H](OC(C)=O)[C@@H]1C [RIFAMPIN]										100 (≈ 122 µM)	110 (≈ 134 µM)										zone of inhibition at 100 µg/disc [35]: 28 mm; zone of inhibition at 100 µg/disc (Mycolicibacterium phlei [36]): 25 mm; zone of inhibition at 100 µg/disc (Micrococcus luteus [30]): 49 mm; zone of inhibition at 100 µg/disc (Enterococcus faecalis [37]): 20 mm; zone of inhibition at 100 µg/disc (Staphylococcus aureus [31]): 31 mm; MBC [21]: 130 µg/mL (≈ 158 µM); MIC [21]: 140 µg/mL (≈ 170 µM); zone of inhibition at 100 µg/disc (Bacillus subtilis [33]): 20 mm; zone of inhibition at 100 µg/disc (Escherichia coli [34]): 14 mm; zone of inhibition at 100 µg/disc [38]: 30 mm
